According to ChEMBL document CHEMBL1131058, “Studies on quinazolines and 1,2,4-benzothiadiazine 1,1-dioxides. 8.1, 2 synthesis and pharmacological evaluation of tricyclic fused quinazolines and 1,2,4-benzothiadiazine 1,1-dioxides as potential alpha1-adrenoceptor antagonists” (J Med Chem, 1998):

Key:
[1] = biological target: T1, 5-hydroxytryptamine receptor 1A (Rattus norvegicus, UniProt P19327); assay: Compound is evaluated for binding affinity towards 5-hydroxytryptamine 1A receptor using [3H]-8-OH- -DPAT in rat brain cortex; format: tissue-based
T1 sequence (P19327 whole entry): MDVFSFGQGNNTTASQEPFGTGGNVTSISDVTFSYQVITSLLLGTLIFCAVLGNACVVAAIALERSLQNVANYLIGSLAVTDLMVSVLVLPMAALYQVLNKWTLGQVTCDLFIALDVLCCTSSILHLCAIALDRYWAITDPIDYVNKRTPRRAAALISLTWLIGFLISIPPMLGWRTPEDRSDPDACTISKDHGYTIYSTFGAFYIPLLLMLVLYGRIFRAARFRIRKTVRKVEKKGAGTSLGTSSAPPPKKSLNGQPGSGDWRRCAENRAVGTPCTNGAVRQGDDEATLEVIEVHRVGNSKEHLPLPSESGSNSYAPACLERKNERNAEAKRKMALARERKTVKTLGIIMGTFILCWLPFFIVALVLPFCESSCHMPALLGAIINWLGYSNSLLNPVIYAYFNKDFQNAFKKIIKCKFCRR
Procedure, shortened: (§1)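 Contract radioligand competition binding. Sources: 5-HT1 and 5-HT1A in rat brain cortex; 5-HT2 and σ2 in rat brain; σ in guinea pig brain; D2, rhD2 and rhD3 in CHO cells with [³H]spiperone; H1 in guinea pig lung with [³H]pyrilamine. Inhibition constants reported; no constant given where inhibition at 10 µM was below 50%.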

[2] = biological target: Serotonin 2 (5-HT2) receptor (Rattus norvegicus, UniProt P30994+P08909+P14842); assay: Compound is evaluated for binding affinity towards 5-hydroxytryptamine 2 receptor using [3H]ketanserin in rat brain; format: tissue-based; procedure, shortened: as §1
[3] = biological target: T2, Adrenergic receptor alpha-1 (Rattus norvegicus, UniProt P15823+P23944+P43140); assay: Displacement of [3H]-prazosin from Alpha-1 adrenergic receptor of rat cortical membranes; format: cell membranes, Membrane
T2 sequence (P15823 whole entry): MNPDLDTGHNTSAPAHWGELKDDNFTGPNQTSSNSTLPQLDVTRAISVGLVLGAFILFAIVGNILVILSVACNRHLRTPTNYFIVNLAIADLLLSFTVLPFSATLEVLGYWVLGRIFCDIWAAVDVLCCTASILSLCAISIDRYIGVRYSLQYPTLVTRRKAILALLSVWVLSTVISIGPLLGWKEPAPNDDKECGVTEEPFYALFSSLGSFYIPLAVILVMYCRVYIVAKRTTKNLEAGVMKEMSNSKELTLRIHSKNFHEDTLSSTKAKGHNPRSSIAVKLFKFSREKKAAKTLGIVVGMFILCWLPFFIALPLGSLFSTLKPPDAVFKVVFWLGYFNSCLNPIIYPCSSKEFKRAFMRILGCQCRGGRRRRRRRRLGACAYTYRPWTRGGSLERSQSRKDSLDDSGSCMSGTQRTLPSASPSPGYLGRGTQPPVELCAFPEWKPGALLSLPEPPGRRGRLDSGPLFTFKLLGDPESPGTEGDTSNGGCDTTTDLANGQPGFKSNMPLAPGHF
T2 sequence (P23944 whole entry): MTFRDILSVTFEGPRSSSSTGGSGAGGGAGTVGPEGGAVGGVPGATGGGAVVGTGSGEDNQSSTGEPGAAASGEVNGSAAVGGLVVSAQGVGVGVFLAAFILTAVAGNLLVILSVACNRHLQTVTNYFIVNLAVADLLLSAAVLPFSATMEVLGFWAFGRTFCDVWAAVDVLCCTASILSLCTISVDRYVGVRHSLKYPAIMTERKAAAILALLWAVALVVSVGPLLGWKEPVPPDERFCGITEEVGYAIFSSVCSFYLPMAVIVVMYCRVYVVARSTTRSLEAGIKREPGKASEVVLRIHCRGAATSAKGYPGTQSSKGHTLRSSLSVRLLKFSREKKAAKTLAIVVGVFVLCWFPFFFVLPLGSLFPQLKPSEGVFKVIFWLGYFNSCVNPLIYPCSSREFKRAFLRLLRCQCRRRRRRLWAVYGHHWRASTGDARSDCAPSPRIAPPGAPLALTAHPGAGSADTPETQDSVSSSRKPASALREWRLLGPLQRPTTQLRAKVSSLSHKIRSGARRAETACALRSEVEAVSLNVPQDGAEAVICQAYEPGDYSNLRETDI
T2 sequence (P43140 whole entry): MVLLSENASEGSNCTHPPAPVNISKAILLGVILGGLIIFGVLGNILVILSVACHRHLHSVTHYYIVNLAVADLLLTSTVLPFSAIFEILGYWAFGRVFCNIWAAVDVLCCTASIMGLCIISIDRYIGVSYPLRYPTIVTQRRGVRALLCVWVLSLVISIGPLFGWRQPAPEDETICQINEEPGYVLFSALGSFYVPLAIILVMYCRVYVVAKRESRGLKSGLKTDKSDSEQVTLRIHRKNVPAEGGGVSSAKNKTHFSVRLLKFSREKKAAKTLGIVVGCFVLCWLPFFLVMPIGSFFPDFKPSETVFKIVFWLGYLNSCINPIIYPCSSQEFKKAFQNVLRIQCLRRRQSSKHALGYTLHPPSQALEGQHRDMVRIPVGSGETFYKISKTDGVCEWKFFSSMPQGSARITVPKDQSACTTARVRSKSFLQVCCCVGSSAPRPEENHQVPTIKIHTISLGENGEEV
Procedure, shortened: (§2)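 Triplicate competition binding against 0.2-0.25 nM [³H]prazosin in Tris buffer pH 7.4, 30 min at room temperature. Competitor range 0.1-200 nM. Nonspecific binding defined with 10 µM phentolamine. Reaction stopped by GF/B filtration with two cold Tris washes. Membrane protein 300-400 µg per assay. Ki calculated from the data; mean ± SEM of 3-6 experiments.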

[4] = biological target: T3, Alpha-1A adrenergic receptor (Rattus norvegicus, UniProt P43140); assay: Displacement of [3H]prazosin from Alpha-1A adrenergic receptor of rat submaxillary gland membranes; format: cell membranes, Membrane; procedure, shortened: as §2
T3 sequence (P43140 whole entry): T2 sequence (P43140 whole entry)

[5] = biological target: Serotonin 1 (5-HT1) receptor (Rattus norvegicus) (UniProt P28564+P30940+P19327+P28565); assay: Compound is evaluated for binding affinity towards 5-hydroxytryptamine 1 receptor using [3H]5-HT in rat brain cortex at 10 uM; format: tissue-based
Procedure, shortened: (§3)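 Single-concentration screen at 10 µM in contract radioligand binding assays. Records whether inhibition of specific radioligand binding stayed below 50%.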

D(2) dopamine receptor [6] = biological target: T4, D(2) dopamine receptor (Homo sapiens, UniProt P14416); assay: Compound is evaluated for binding affinity towards recombinant human Dopamine receptor D2 using [3H]spiperone in CHO cells at 10 uM; format: cell-based; procedure, shortened: as §3
D(3) dopamine receptor = D(3) dopamine receptor (Homo sapiens, UniProt P35462); assay: Compound is evaluated for binding affinity towards recombinant human Dopamine receptor D3 using [3H]spiperone in CHO cells at 10 uM; format: cell-based; procedure, shortened: as §3
D(2) dopamine receptor [7] = biological target: T4, D(2) dopamine receptor; assay: Compound is evaluated for binding affinity towards Dopamine receptor D2 using [3H]spiperone in CHO cells at 10 uM; format: cell-based
[8] = biological target: Histamine H1 receptor (Cavia porcellus) (UniProt P31389); assay: Compound is evaluated for binding affinity towards Histamine H1 receptor using [3H]pyrilamine in guinea pig lung at 10 uM; format: tissue-based; procedure, shortened: as §3
Sequence of Histamine H1 receptor (Cavia porcellus) (P31389 whole entry): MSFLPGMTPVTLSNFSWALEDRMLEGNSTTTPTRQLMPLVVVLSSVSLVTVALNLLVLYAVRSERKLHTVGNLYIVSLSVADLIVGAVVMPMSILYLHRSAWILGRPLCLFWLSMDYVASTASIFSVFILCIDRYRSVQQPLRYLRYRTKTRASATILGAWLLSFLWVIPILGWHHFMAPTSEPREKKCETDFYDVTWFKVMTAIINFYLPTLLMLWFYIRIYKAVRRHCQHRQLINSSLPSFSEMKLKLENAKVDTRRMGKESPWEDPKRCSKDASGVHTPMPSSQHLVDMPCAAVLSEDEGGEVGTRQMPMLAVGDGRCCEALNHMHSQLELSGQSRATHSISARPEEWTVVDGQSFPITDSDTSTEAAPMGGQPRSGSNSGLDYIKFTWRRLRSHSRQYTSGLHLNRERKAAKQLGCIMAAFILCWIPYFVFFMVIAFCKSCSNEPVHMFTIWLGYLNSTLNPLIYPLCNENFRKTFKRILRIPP

T4 sequence (P14416 whole entry): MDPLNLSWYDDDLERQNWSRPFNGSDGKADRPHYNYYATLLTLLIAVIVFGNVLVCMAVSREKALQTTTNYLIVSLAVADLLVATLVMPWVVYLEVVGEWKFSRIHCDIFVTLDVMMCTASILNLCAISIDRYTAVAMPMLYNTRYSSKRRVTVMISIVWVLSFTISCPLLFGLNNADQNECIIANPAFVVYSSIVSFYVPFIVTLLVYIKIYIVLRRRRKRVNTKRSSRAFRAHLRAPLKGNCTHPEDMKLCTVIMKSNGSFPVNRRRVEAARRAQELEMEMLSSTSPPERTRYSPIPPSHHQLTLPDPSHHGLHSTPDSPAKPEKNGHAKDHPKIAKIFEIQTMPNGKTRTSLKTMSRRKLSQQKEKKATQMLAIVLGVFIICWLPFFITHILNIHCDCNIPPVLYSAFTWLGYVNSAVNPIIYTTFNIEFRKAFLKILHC
Sequence of D(3) dopamine receptor (P35462 whole entry): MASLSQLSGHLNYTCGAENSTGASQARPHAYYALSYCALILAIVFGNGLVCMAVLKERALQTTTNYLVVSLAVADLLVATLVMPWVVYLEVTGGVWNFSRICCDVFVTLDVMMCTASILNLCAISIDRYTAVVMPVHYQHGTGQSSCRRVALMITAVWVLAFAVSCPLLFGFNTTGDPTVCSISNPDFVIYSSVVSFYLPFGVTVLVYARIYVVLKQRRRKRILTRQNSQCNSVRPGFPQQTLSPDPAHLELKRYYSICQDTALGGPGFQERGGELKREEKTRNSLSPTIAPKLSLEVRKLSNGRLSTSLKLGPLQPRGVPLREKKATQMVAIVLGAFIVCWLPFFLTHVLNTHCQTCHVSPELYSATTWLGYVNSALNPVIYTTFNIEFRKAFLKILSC

| SMILES | Ki [1] [nM] | Ki [2] [nM] | Ki [3] [nM] | Ki [4] [nM] | inhibition [5] [%] | inhibition (D(2) dopamine receptor [6]) [%] | inhibition (D(3) dopamine receptor) [%] | inhibition (D(2) dopamine receptor [7]) [%] | inhibition [8] [%] |
| --- | --- | --- | --- | --- | --- | --- | --- | --- | --- |
| COc1ccccc1N1CCN(CC2CN=C3c4ccccc4N=C(SC)N32)CC1 (stereo unspecified) | 237 | 168 | 0.9 | 0.93 | – | – | – | – | – |
| COc1ccccc1N1CCN(Cc2cn3c(O)nc4ccccc4c3n2)CC1 | – | 3580 | – | – | < 50 | < 50 | < 50 | < 50 | < 50 |
| COc1ccccc1N1CCN(Cc2cnc3c4ccccc4nc(O)n23)CC1 | 4000 | 514 | – | – | < 50 | < 50 | < 50 | < 50 | < 50 |
| COc1ccccc1N1CCN(C[C@H]2CN=C3c4ccccc4N=C(SC)N32)CC1 | – | – | 1 | 1.5 | – | – | – | – | – |
| COc1ccccc1N1CCN(C[C@@H]2CN=C3c4ccccc4NC(=O)N32)CC1 | – | – | 26 | 55 | – | – | – | – | – |
| Oc1nc2ccccc2c2ncc(CN3CCN(c4ccccc4Cl)CC3)n12 | – | 114 | – | – | < 50 | < 50 | < 50 | – | < 50 |
| COc1ccccc1N1CCN(C[C@@H]2CN=C3c4ccccc4N=C(SC)N32)CC1 | – | – | 144 | 122 | – | – | – | – | – |
| COc1ccccc1N1CCN(C[C@H]2CN=C3c4ccccc4NC(=O)N32)CC1 | – | – | 0.13 | 0.23 | – | – | – | – | – |
| COc1ccccc1N1CCN(CC2CN3C(=O)Nc4ccccc4C3=N2)CC1 (stereo unspecified) | 238 | 369 | 0.93 | 0.65 | – | < 50 | – | < 50 | – |
